{"data": "Published values of several laboratories", "target": "Interleukin-1 receptor-associated kinase 4 (IRAK4, Homo sapiens, UniProt Q9NWZ3)", "Residues used in one study (Q9NWZ3 1-460)": "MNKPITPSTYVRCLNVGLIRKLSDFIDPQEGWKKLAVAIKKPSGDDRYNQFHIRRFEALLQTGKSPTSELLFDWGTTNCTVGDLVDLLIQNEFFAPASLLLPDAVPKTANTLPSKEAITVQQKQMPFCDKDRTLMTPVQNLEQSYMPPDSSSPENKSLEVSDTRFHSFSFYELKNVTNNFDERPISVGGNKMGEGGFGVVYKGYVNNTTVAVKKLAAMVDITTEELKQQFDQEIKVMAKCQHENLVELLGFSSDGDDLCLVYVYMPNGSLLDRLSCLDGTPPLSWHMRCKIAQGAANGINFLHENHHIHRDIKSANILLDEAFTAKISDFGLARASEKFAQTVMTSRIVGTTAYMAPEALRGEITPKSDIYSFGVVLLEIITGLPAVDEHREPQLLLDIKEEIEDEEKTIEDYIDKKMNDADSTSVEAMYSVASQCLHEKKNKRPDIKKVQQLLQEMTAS", "note": "Each line is one published result; the experiments were not run side by side."}
{"Structure (SMILES)": "CNCc1ccccc1-c1csc([C@H](C)Nc2nc(C)nc3cc(OC)c(OC)cc23)c1", "assay": "cell-free assay, competition with immobilised ligand", "conditions": "1 µM", "remaining binding [%]": 89}
{"Structure (SMILES)": "Cc1cnn2ncc(-c3ccnc(N(C)C)n3)c2c1", "assay": "binding", "conditions": "1 µM", "remaining binding [%]": 100}
{"Structure (SMILES)": "O=C(NCCCN1CCOCC1)c1ccc(Nc2nccc(-c3cc4ccccc4s3)n2)cc1", "assay": "binding, competition with immobilised ligand", "conditions": "1 µM", "remaining binding [%]": 75}
{"Structure (SMILES)": "COc1ccnn2ncc(-c3ccnc(N(C)C)n3)c12", "assay": "binding", "conditions": "1 µM", "remaining binding [%]": 80}
{"Structure (SMILES)": "O=C(NCCCN1CCOCC1)c1ccc(Nc2ncc(Cl)c(-c3ccc(Cl)s3)n2)cc1", "assay": "binding, competition with immobilised ligand", "conditions": "1 µM", "remaining binding [%]": 75}
{"Structure (SMILES)": "COc1ncc2cc3ccccc3nc2c1C#N", "assay": "cell-free assay, competition with immobilised ligand", "conditions": "5 µM", "remaining binding [%]": 97}
{"Structure (SMILES)": "CCS(=O)(=O)c1cc2cc(C[C@@](O)(CC(C)(C)c3ccc(F)cc3C(N)=O)C(F)(F)F)[nH]c2cn1", "assay": "cell-free assay, competition with immobilised ligand", "conditions": "1 µM", "remaining binding [%]": 100}
{"Structure (SMILES)": "O=C(NCC1CCOCC1)c1n[nH]cc1NC(=O)c1c(F)cccc1F", "assay": "binding, competition with immobilised ligand", "conditions": "1 µM", "remaining binding [%]": 100}
{"Structure (SMILES)": "O=C(c1ccc(Nc2ncc(Cl)c(-c3ccc(Cl)s3)n2)cc1)N1CCC(N2CCCC2)CC1", "assay": "binding, competition with immobilised ligand", "conditions": "1 µM", "remaining binding [%]": 60}
{"Structure (SMILES)": "C[C@H]1CCN(c2nccc(-c3cnn4ncccc34)n2)C1", "assay": "binding", "conditions": "1 µM", "remaining binding [%]": 73}
{"Structure (SMILES)": "O=C1NC(c2ccccn2)Sc2ccccc21 (centres unmarked)", "assay": "cell-free assay, competition with immobilised ligand", "conditions": "1 µM", "remaining binding [%]": 100}
{"Structure (SMILES)": "CN(C)c1nccc(-c2cnc3ncccn23)n1", "assay": "binding", "conditions": "1 µM", "remaining binding [%]": 74}
{"Structure (SMILES)": "CCOC(=O)c1cc2cc(-c3cc(C(=O)NCc4ccc(C(=O)O)cc4)nn3C)ccc2[nH]1", "assay": "cell-free assay, competition with immobilised ligand", "conditions": "0.1 µM", "remaining binding [%]": 91}
{"Structure (SMILES)": "c1cncc(-c2cccc(Nc3nccc(NC4CCCCC4)n3)c2)c1", "assay": "binding, competition with immobilised ligand", "conditions": "10 µM", "remaining binding [%]": 34}
{"Structure (SMILES)": "c1cnn2ncc(-c3ccnc(N4CCC45COC5)n3)c2c1", "assay": "binding", "conditions": "1 µM", "remaining binding [%]": 79}
{"Structure (SMILES)": "COc1cnc(Nc2cccc(S(N)(=O)=O)c2)nc1N1CCN(c2ccccc2)CC1", "assay": "binding, competition with immobilised ligand", "conditions": "1 µM", "remaining binding [%]": 65}
{"Structure (SMILES)": "O=C(NCCCC1CCCCC1)c1ccc(CNC(=O)c2cnn(-c3ccccc3)c2C(F)(F)F)cc1", "assay": "cell-free assay, competition with immobilised ligand", "conditions": "0.1 µM", "remaining binding [%]": 100}
{"Structure (SMILES)": "CN(c1nccc(-c2cnn3ncccc23)n1)C1CC1", "assay": "binding", "conditions": "1 µM", "remaining binding [%]": 100}
{"Structure (SMILES)": "O=C(NCc1ncc(C(F)(F)F)cc1Cl)c1ccc2c(c1)C1(CCS(=O)(=O)CC1)[C@H](C1CC1)N2S(=O)(=O)c1ccc(F)cc1", "assay": "cell-free assay, competition with immobilised ligand", "conditions": "1 µM", "remaining binding [%]": 100}
{"Structure (SMILES)": "Nc1ncc2c(n1)-c1c([nH]c3ccc(C#CC4CC4)cc13)CCCC2", "assay": "binding, competition with immobilised ligand", "conditions": "1 µM", "remaining binding [%]": 86}
